Rev-erbA mod – Rev-erb alpha (human) modulation; P20393; Rev-erbα–FITC-DNA binding, fluorescence polarization, 90 min; activity, % at 10 µM; hit rate 0.79% among 370,000; AID 1259318;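 active means activity above about 14%, limit read from the data; passing the limit was not always enough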;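 further: 0% = DMSO wells with 35 nM protein and 100% = DMSO wells with 750 nM protein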
PG9 Ab binder – PG9 antibody binding by small molecule | TR-FRET gp120-PG9 antibody binding | inhibition, % at 6.7 µM | hit rate 0.43% among 360,000; in the data active means inhibition above about 8.5%
NR2E3 ag-1 – agonists of human NR2E3 nuclear receptor. Q9Y5X4. CHO-S Gal4-NCOR/VP16-NR2E3 two-hybrid, luciferase. inhibition of corepressor binding, % at 3.98 µM. hit rate 0.35% among 360,000. AID 602229;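 active means inhibition above the mean of all tested compounds plus 3 SD, cut at about 70% in these data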;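 further: 0% = DMSO with NR2E3 transfected cells and 100% = cells lacking NR2E3 construct; higher means lower luciferase signal from less NR2E3 corepressor binding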
Target sequence (Q9Y5X4 whole entry, looked up, the tested form may be a part): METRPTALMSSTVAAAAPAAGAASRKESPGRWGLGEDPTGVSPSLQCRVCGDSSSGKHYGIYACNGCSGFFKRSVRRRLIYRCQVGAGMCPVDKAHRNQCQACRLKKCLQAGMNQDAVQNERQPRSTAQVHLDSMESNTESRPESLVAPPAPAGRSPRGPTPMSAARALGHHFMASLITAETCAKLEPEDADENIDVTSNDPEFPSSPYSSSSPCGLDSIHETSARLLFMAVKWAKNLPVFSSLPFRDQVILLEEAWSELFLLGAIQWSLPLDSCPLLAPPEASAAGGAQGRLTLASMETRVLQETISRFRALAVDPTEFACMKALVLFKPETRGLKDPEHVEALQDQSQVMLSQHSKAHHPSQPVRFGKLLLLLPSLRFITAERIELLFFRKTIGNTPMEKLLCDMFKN
NR2E3 ag-2 – activates human photoreceptor nuclear receptor NR2E3; hit rate 0.12% among 320,000; Q9Y5X4; inhibition of corepressor binding, % at 4.78 µM; GST-NR2E3/biotin-RetCOR TR-FRET, 1536-well;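 active means percent inhibition above the cutoff of mean plus 3 SD of all tested compounds, set per screening campaign, cut at about 20% in these data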;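 further: 0% = DMSO wells and 100% = biotin wells as full block of FRET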
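Format: 1536-well format; test system: GST-NR2E3 and biotin-RetCOR proteins; read-out basis: percent inhibition of TR-FRET ratio; timing: 5 h incubation at 4 °C; detection: time-resolved FRET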
Rev-erbA confirm – Rev-erb alpha (human) modulation, hit confirmation. shares compounds with Rev-erbA mod. Rev-erb alpha FITC-DNA binding, fluorescence polarization, 90 min. activation, % at 25 µM. hit rate 61% among 3,000. AID 1259319;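 active means activation at or above a set limit, or at least 3 SD above the negative control mean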;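 further: 0% = 35 nM protein with DMSO and 100% = 750 nM protein high control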
RORg counter – affects RORgamma DNA binding in a Rev-erb alpha counter-screen; shares compounds with Rev-erbA mod; purified RORgamma protein-FITC-DNA binding, fluorescence polarization; IC50, µM; hit rate 8% among 910;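 active means Compounds whose fitted half-maximal concentration for disrupting protein-DNA binding is below 10 micromolar; the record names Rev-erb in its text, so the target is in doubt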
Starred values were filed as active, the others as inactive; i = inactive; . = no result shown. A selection: hits, their analogues and other compounds. The true share with any hit is near 1.5%.

SMILES	Rev-erbA mod	PG9 Ab binder	NR2E3 ag-1	NR2E3 ag-2	Rev-erbA confirm	others
CCN(C(=O)c1ccccc1)c1ccc([N+](=O)[O-])cc1	0	-2	-2	-4	.
O=C(Nc1nc(-c2ccc3c(c2)Cc2ccccc2-3)cs1)c1ccccc1	50*	-3	-39	2	14
COc1ccc(-c2c(C#Cc3ccsc3)c3cc(-c4ccc5c(c4)OCO5)ccc3n2C)cc1	21*	0	-15	-6	30*
Cc1[nH]ccc(=O)c1OCc1ccccc1	-2	0	-4	6	.
O=C(COc1ccccc1/C=C1\SC(=O)NC1=O)Nc1ccccc1	-4	-2	12	2	.
CCSc1nnc(NC(=O)CSc2nc3c(cc2C#N)CCCC3)s1	34*	0	-100	-1	19*
Cc1ccccc1CS(=O)(=O)Cc1ccc(C(=O)Nc2ccc(F)cc2F)o1	4	.	.	.	.
COc1ccc(S(=O)(=O)N2CCCCCC2)cc1C(=O)Nc1ccccn1	46*	0	4	-6	15
Cc1ccc(-n2nc3c(N4CCC(C(=O)NCc5ccccc5C)CC4)nnc(C)c3c2C)cc1	.	.	33	-44	.
Cc1ccc(/C=C/c2ccc(N(C)C)cc2)[n+](C)c1	37*	-20	-14	-11	50*	RORg counter=i
CSc1nc2cc(C)nn2c(-c2ccccc2)c1C#N	26*	-1	-27	5	10
CN(C)c1ccc(C(C(=O)NCC2CCCO2)N(C(=O)c2snc(C(N)=O)c2N)c2ccccc2)cc1 (stereo not given)	38*	-3	-22	-3	10
O=c1sc(N2CCN(c3ccccc3F)CC2)nc2ccsc12	24*	-2	-115	4	14*
CCC[C@H]1[C@@H](O)CC[C@@]23CCCN2C(=O)CCC[C@@H]13	4	.	.	.	.
O=C(c1ccncc1F)N1CCC(n2nnc3ncccc32)CC1	-4	.	.	.	.
Cc1cc(C)c2nc(SCC(=O)NCC3CCCO3)c(C#N)cc2c1 (stereo not given)	60*	-1	-6	-2	42*	RORg counter=>40
CSc1nc(N)c2c(C)c(C)sc2n1	-1	1	-2	1	.
CCOC(=O)[C@](C)(N)Cc1ccc(O)c(O)c1	-4	.	.	.	.
COc1ccc(-c2cc3c(=O)n(CC(=O)Nc4ccc(C(C)=O)cc4)ncn3n2)cc1	34*	-2	-20	0	41*	RORg counter=>40
CC1(c2ccc(OC(F)F)cc2)NC(=O)N(CC(=O)Nc2ccccc2)C1=O (stereo not given)	4	1	-31	-1	.
COc1ccc(-n2nc(C(=O)NCC(=O)Nc3ccccn3)c3ccccc3c2=O)cc1	42*	1	-14	-4	18*
CC(C)(C)NC(=O)[C@H](c1cccnc1)N(C(=O)c1ccco1)c1ccc(C(C)(C)C)cc1	2	.	.	.	.
O=C(CSc1nc2ccccc2nc1N1CCCCC1)NCc1ccc(Cl)cc1Cl	47*	.	.	.	41*	RORg counter=>40
CCN(CC)C(=O)CSc1nnc2nnc3cc(OC)ccc3n12	21*	-1	-12	1	10
CSc1nc(C)c2c(n1)N(c1ccc(C(F)(F)F)cc1)CC2	23*	-1	-24	2	1
SMILES	Rev-erbA mod	PG9 Ab binder	NR2E3 ag-1	NR2E3 ag-2	Rev-erbA confirm	others
Cc1oc2c(C)c3oc(=O)c4c(c3cc2c1C)CCCC4	30*	1	-11	2	1
Cc1cc(NC(=O)CSc2nc3ccccc3c(=O)n2-c2ccccc2)no1	27*	1	-1	-1	6
O=C1COc2ccc(C(=O)COC(=O)c3c(F)cccc3Cl)cc2N1	16*	2	-20	-4	8
CC(C)[C@H](NC(=O)OC(C)(C)C)C(=O)N1CCC(Oc2cccnc2)CC1	-1	.	.	.	.
Cc1cc(C)cc(C(=O)OCCN2CCN(C3CN(Cc4cn(Cc5ccc([N+](=O)[O-])cc5)nn4)S(=O)(=O)C3)CC2)c1 (stereo not given)	2	.	.	.	.
CC[C@@H](CO)NCCN[C@@H](CC)CO	-2	.	.	.	.
Cc1cc(N2CCOc3ccccc32)nc2ccccc12	3	.	.	.	.
O=C(Nc1cccnc1Cl)c1cc(-c2ccc(Br)cc2)on1	23*	3	7	2	-4
CN(C)c1ccc(/C=C2/C=C(c3ccc4c(c3)CCCC4)OC2=O)cc1	25*	1	-17	1	3
CC(=O)NC1CCCCN(Cc2cccc(F)c2)C1=O (stereo not given)	-4	.	.	.	.
CCOC(=O)c1c(-c2ccc(C)cc2)csc1NC(=O)c1cccc(N2C(=O)CCC2=O)c1	26*	-1	2	-5	9
CC1(Cc2ccccc2C#N)C(=O)Nc2ccc(OC(F)(F)F)cc21 (stereo not given)	28*	-1	-21	.	26*
Cc1cc(C)n(-c2nc(Nc3ccccc3C)nc(-n3nc(C)cc3C)n2)n1	0	2	.	0	.
Nc1ccc(N(CCO)CCO)cc1	-9	-15	-10	1	.
CCc1nc(SCC(=O)NC2CCCC2)c2oc3ccccc3c2n1	39*	-1	-6	3	56*	RORg counter=>40
COC(=O)[C@]12C[C@H](CC(=O)N3CCCCC3)C(=O)N(Cc3cccc4ccccc34)C1=C[C@H](C(C)(C)C)O[C@@H]2C	6	.	.	.	.
O=C(OCC(=O)c1c[nH]c2ccccc12)c1cc(Br)ccc1O	42*	2	-59	1	41*	RORg counter=>40
NS(=O)(=O)c1ccc(N2CCCCS2(=O)=O)cc1	2	.	.	.	.
CSC1=C(C#N)C(c2ccccc2C)C(C#N)=C(N)N1 (stereo not given)	27*	-3	-5	0	14
CCNC(=S)N1CCN(c2ccccn2)CC1	-5	-2	-14	-2	.
COc1cccc(OCc2nc3ccccc3[nH]2)c1	-5	-1	-89	2	.
OC(c1cc(C(F)(F)F)nc2c(C(F)(F)F)cccc12)C1CCCCN1 (stereo not given)	-3	0	14	4	.
O=C(CN1C(=O)S/C(=C\c2ccccc2)C1=O)NNC(=O)c1ccccc1O	6	-1	4	-1	.
O=C(NCc1ccccc1)c1cnc(Cc2c[nH]c3ccccc23)c(I)c1	2	-2	15	.	.
CCc1nnc(NC(=O)CSc2nc3c(cc2C#N)CCC3)s1	29*	1	-136	-2	31*
Cc1ccccc1CN1CCCCC(NC(=O)Nc2ccccc2-c2ccccc2)C1=O (stereo not given)	2	.	.	.	.
Cc1cc(C(=O)COC(=O)c2ccccc2NCCO)c(C)n1CC1CCCO1 (stereo not given)	1	-1	13	1	.
CC(=O)N(C(C)=O)N1C(=O)c2cccc3c(N4CCOCC4)ccc(c23)C1=O	17*	-6	1	-5	18
COC(=O)c1c(N)[nH]c(C(=O)c2ccccc2)c1-c1ccc(Cl)cc1	-6	0	-40	.	.

Compound activity: PubChem, several laboratories
